How the values were obtained:
[1] = Oral bioavailability in rat at 10 mg/kg by LC-MS/MS analysis; format: ADME, organism-based; details: in vivo
In short: (§1)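 Rats dosed orally at 10 mg/kg as a solution in 30% HPBCD/70% water, brought to pH 10 with KOH.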

[2] = Half life in rat at 0.5 mg/kg, iv by LC-MS/MS analysis; format: ADME, organism-based; details: in vivo
In short: (§2)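 Male rats, n = 2 per group, dosed intravenously at 0.5 mg/kg as a solution in 100% DMSO. Unbound clearance is derived from total clearance.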

[3] = target: Sodium channel protein type 1 subunit alpha (Homo sapiens, UniProt P35498); assay: Inhibition of 20% inactivated human Nav1.1 expressed in HEK293 cells assessed as inhibition of peak inward current by whole cell patch clamp method; format: cell-based
[4] = Tmax in dog at 1.7 mg/kg, po by LC-MS/MS analysis; format: ADME, organism-based, Canis lupus familiaris; details: in vivo
In short: (§3)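 Dogs given a 1.7 mg/kg oral dose as a solution in 30% HPBCD/70% water/KOH at pH = 10; plasma parameters derived from this oral dosing, with the iv dose at 0.5 mg/kg in the same vehicle.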

[5] = Inhibition of 20% inactivated cynomolgus monkey Nav1.7 expressed in HEK293T cells assessed as inhibition of sodium current measured for 3 to 5 mins by whole cell voltage clamp method; format: cell-based; details: Macaca fascicularis, HEK-293T
In short: (§4)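 Electrophysiological block was measured with cells depolarized to a voltage that gave 20% channel inactivation, as opposed to a fully non-inactivated (closed) holding condition.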

[6] = Unbound plasma concentration in histamine induced C57BL/6 mouse model of scratching at 5 mg/kg, po pretreated for 120 mins followed by histamine-challenge measured after 30 mins; format: ADME, organism-based; details: in vivo, 0.5 h
In short: (§5)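 Male C57BL/6 mice dosed orally 120 min before intradermal histamine. Scratching bouts counted over 30 min and compared with vehicle by one-way ANOVA with Dunnett's test. Total and unbound plasma levels taken 30 min after histamine.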

[7] = Inhibition of 20% inactivated dog Nav1.7 expressed in HEK293T cells assessed as inhibition of sodium current measured for 3 to 5 mins by whole cell voltage clamp method; format: cell-based; details: HEK-293T; in short: as §4
[8] = tested on: Mus musculus; assay: Antipruritic activity in histamine-induced scratching C57BL/6 mouse model assessed as reduction in scratching bouts administered orally 120 mins prior to histamine challenge measured after 30 mins relative to vehicle-treated control; format: functional; in short: as §5
[9] = Unbound clearance in dog at 0.5 mg/kg, iv by LC-MS/MS analysis; format: ADME, organism-based, Canis lupus familiaris; details: in vivo
In short: (§6)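 Dogs dosed intravenously at 0.5 mg/kg in 30% HPBCD/70% water, brought to pH 10 with KOH.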

[10] = target: Sodium channel protein type 3 subunit alpha (Homo sapiens, UniProt Q9NY46); assay: Inhibition of 20% inactivated human Nav1.3 expressed in CHO cells assessed as inhibition of peak inward current by whole cell patch clamp method; format: cell-based
[11] = Total plasma concentration in histamine induced C57BL/6 mouse model of scratching at 5 mg/kg, po pretreated for 120 mins followed by histamine-challenge measured after 30 mins; format: ADME, organism-based; in short: as §5
[12] = Cmax in rat at 10 mg/kg, po by LC-MS/MS analysis; format: ADME, organism-based; set-up: dose 10 mg/kg, route oral; details: in vivo; in short: as §1
[13] = Total plasma concentration in histamine induced C57BL/6 mouse model of scratching at 20 mg/kg, po pretreated for 120 mins followed by histamine-challenge measured after 30 mins; format: ADME, organism-based; in short: as §5
[14] = Unbound clearance in rat at 0.5 mg/kg, iv by LC-MS/MS analysis; format: ADME, organism-based; details: in vivo; in short: as §2
[15] = target: T1, Sodium channel protein type 9 subunit alpha (Homo sapiens, UniProt Q15858); assay: Inhibition of human Nav1.7 expressed in HEK293 cells assessed as inhibition of sodium current at holding potential of -60 mV measured for 3 to 5 mins by whole cell voltage clamp method; format: cell-based
[16] = target: T1, Sodium channel protein type 9 subunit alpha; assay: Inhibition of human Nav1.7 in closed state expressed in HEK293 cells assessed as inhibition of sodium current at holding potential of -140 mV measured for 3 to 5 mins by whole cell voltage clamp method; format: cell-based
In short: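 Closed-state (fully non-inactivated) protocol: inhibition was measured with cells held at −140 mV, for comparison with protocols using inactivating depolarizations.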

[17] = target: Sodium channel protein type 8 subunit alpha (Homo sapiens, UniProt Q9UQD0); assay: Inhibition of 20% inactivated human Nav1.6 expressed in HEK293 cells assessed as inhibition of peak inward current by whole cell patch clamp method; format: cell-based
[18] = target: T1, Sodium channel protein type 9 subunit alpha; assay: Inhibition of 20% inactivated human Nav1.7 expressed in HEK293 cells assessed as inhibition of peak inward current by whole cell patch clamp method; format: cell-based; in short: as §4
[19] = Drug excretion in bile duct cannulated Sprague-Dawley rat urine assessed as parent compound at 1 mg/kg, iv administered through catheter measured up to 24 hrs by LC-MS/MS analysis; format: ADME, organism-based; details: read-out: Drug excretion
[20] = target: Sodium channel protein type 9 subunit alpha (Mus musculus, UniProt Q62205); assay: Inhibition of 20% inactivated mouse Nav1.7 expressed in HEK293 cells assessed as inhibition of sodium current measured for 3 to 5 mins by whole cell voltage clamp method; format: cell-based
In short: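 Mouse NaV1.7 was stably transfected into HEK293 cells. Block was measured with cells depolarized to a voltage that gave 20% channel inactivation.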

[21] = Cmax in dog at 1.7 mg/kg, po by LC-MS/MS analysis; format: ADME, organism-based, Canis lupus familiaris; set-up: dose 1.7 mg/kg, route oral; details: in vivo; in short: as §3
[22] = target: Sodium channel protein type 5 subunit alpha (Homo sapiens, UniProt Q14524); assay: Inhibition of 20% inactivated human Nav1.5 expressed in HEK293 cells assessed as inhibition of peak inward current by whole cell patch clamp method; format: cell-based
[23] = Dissociation constant, pKa of the compound at pH 1.7 to 11.2 by capillary electrophoresis method; format: physicochemical
In short: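 pKa values calculated from capillary electrophoresis data collected over pH 1.7 to 11.2.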

[24] = Half life in dog at 0.5 mg/kg, iv by LC-MS/MS analysis; format: ADME, organism-based, Canis lupus familiaris; details: in vivo; in short: as §6
[25] = target: T1, Sodium channel protein type 9 subunit alpha; assay: Inhibition of human Nav1.7 expressed in HEK293 cells assessed as inhibition of sodium current at holding potential of -125 mV measured for 3 to 5 mins by whole cell voltage clamp method; format: cell-based
[26] = Fraction unbound in rat plasma at 5 uM measured after 45 mins by LC-MS/MS analysis; format: ADME, cell-free
[27] = Clearance in dog at 0.5 mg/kg, iv by LC-MS/MS analysis; format: ADME, organism-based, Canis lupus familiaris; details: in vivo
[28] = Fraction unbound in dog plasma at 5 uM by LC-MS/MS analysis; format: ADME, cell-free, Canis lupus familiaris
[29] = target: Sodium channel protein type 2 subunit alpha (Homo sapiens, UniProt Q99250); assay: Inhibition of 20% inactivated human Nav1.2 expressed in CHO cells assessed as inhibition of peak inward current by whole cell patch clamp method; format: cell-based
[30] = target: Sodium channel protein type 10 subunit alpha (Homo sapiens, UniProt Q9Y5Y9); assay: Inhibition of 20% inactivated human Nav1.8 expressed in CHO cells assessed as inhibition of TTX-resistant current by whole cell patch clamp method; format: cell-based
[31] = target: Voltage-gated inwardly rectifying potassium channel KCNH2 (Homo sapiens, UniProt Q12809); assay: Displacement of [3H]dofetilide from human ERG expressed in HEK293 cell membranes measured after 90 mins by TopCount scintillation counting method
[32] = Unbound plasma concentration in histamine induced C57BL/6 mouse model of scratching at 20 mg/kg, po pretreated for 120 mins followed by histamine-challenge measured after 30 mins; format: ADME, organism-based; details: in vivo, 0.5 h; in short: as §5

T1 sequence (Q15858 whole entry): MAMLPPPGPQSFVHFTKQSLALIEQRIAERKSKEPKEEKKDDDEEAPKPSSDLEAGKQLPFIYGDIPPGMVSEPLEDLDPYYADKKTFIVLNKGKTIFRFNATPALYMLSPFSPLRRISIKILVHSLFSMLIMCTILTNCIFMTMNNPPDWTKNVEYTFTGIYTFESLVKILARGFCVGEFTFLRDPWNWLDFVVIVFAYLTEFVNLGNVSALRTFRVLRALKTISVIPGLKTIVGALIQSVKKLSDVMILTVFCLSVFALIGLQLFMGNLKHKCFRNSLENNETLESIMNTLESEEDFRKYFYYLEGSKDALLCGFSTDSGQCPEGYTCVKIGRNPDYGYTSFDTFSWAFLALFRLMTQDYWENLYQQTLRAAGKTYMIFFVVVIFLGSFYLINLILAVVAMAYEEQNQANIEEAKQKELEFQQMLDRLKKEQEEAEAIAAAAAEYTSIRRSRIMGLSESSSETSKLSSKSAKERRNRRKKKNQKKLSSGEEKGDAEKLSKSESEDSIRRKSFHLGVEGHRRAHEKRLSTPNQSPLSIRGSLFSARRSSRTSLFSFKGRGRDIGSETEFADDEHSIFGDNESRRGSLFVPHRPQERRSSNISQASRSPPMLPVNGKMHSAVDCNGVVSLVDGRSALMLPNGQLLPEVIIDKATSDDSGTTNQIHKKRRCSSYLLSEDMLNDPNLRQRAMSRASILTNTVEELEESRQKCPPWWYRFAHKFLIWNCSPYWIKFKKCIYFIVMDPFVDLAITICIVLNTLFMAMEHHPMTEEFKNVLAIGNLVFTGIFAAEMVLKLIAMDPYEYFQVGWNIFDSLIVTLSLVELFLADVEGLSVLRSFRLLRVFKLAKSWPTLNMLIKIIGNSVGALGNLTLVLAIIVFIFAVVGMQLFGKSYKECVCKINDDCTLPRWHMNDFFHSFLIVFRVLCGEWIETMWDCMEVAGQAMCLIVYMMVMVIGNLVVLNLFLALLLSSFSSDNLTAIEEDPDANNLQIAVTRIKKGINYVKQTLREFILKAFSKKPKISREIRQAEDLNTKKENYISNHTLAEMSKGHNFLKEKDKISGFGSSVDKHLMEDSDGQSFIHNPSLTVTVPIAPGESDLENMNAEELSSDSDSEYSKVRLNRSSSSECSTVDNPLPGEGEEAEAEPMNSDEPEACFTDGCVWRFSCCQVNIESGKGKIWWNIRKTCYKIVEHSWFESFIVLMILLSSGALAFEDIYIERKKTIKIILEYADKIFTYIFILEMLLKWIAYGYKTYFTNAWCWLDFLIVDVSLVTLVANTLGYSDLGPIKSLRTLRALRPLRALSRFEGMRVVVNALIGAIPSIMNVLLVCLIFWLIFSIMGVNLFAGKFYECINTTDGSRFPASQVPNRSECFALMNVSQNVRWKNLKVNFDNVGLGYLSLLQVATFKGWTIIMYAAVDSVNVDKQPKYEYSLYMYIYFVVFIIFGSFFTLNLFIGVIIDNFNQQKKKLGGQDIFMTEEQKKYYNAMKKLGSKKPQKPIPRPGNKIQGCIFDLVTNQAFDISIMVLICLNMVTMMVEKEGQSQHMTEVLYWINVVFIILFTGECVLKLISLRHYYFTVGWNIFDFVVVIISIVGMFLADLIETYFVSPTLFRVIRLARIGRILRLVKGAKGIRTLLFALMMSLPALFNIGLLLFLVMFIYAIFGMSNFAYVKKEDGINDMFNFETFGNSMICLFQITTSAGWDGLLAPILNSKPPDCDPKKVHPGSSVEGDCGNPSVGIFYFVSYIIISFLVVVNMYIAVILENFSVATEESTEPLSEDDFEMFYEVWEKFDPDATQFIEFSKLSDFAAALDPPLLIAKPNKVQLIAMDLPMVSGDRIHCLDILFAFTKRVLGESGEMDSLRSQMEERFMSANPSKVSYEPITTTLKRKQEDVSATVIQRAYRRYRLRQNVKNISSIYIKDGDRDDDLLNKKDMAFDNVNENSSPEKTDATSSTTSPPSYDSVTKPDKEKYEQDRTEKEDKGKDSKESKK
Sodium channel protein type 9 subunit alpha (Mus musculus, UniProt Q62205), sequence (Q62205 whole entry): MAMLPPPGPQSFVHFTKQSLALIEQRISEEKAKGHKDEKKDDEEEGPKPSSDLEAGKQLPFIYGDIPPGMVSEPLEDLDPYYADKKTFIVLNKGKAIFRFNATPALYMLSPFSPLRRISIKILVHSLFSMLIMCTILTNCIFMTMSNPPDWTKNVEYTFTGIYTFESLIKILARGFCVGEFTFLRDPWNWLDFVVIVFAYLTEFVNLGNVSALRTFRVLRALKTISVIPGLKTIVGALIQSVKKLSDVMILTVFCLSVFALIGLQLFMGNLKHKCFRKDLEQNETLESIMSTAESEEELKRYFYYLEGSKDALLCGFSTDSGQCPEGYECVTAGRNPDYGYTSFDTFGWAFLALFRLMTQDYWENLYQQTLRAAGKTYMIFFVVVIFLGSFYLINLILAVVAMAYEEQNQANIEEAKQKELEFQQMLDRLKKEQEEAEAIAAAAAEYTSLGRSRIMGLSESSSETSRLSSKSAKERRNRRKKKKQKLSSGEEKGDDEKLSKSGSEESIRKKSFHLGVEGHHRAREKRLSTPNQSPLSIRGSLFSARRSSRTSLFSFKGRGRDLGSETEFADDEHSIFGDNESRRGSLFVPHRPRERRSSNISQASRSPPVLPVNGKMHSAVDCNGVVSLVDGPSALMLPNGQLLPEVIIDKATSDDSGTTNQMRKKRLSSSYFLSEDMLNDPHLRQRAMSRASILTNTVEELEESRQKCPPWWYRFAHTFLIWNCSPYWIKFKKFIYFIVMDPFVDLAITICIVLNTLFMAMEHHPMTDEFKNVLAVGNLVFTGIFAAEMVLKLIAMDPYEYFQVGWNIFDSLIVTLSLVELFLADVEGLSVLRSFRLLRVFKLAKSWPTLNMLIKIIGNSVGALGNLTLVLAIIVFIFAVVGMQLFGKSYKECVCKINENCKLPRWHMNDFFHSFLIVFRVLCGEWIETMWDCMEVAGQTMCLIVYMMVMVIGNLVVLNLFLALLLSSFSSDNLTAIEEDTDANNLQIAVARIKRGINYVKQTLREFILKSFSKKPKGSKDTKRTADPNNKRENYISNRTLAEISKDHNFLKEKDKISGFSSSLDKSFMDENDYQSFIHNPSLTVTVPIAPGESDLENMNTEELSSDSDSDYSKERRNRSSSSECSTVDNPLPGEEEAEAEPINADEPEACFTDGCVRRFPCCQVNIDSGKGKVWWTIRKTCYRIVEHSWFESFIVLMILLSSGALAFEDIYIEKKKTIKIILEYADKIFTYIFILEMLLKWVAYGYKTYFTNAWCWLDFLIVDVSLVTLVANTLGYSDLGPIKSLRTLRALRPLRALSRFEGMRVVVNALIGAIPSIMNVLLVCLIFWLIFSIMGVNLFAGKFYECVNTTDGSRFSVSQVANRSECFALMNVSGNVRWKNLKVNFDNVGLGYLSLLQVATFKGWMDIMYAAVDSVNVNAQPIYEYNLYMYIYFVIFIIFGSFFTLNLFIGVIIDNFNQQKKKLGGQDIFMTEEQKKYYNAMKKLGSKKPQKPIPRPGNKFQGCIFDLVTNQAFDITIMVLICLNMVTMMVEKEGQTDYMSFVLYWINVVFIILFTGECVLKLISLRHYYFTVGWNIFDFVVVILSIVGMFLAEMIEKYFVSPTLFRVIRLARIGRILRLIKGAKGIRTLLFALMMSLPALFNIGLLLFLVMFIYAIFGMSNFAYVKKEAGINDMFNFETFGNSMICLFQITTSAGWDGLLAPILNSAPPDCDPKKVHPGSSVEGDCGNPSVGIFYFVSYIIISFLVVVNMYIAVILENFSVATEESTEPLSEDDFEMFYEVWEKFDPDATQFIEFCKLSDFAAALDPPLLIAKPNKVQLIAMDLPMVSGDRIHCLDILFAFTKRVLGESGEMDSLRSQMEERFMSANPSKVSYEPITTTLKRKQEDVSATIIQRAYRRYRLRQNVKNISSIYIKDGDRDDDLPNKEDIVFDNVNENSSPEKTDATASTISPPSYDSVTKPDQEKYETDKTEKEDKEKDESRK
Voltage-gated inwardly rectifying potassium channel KCNH2, sequence (Q12809 whole entry): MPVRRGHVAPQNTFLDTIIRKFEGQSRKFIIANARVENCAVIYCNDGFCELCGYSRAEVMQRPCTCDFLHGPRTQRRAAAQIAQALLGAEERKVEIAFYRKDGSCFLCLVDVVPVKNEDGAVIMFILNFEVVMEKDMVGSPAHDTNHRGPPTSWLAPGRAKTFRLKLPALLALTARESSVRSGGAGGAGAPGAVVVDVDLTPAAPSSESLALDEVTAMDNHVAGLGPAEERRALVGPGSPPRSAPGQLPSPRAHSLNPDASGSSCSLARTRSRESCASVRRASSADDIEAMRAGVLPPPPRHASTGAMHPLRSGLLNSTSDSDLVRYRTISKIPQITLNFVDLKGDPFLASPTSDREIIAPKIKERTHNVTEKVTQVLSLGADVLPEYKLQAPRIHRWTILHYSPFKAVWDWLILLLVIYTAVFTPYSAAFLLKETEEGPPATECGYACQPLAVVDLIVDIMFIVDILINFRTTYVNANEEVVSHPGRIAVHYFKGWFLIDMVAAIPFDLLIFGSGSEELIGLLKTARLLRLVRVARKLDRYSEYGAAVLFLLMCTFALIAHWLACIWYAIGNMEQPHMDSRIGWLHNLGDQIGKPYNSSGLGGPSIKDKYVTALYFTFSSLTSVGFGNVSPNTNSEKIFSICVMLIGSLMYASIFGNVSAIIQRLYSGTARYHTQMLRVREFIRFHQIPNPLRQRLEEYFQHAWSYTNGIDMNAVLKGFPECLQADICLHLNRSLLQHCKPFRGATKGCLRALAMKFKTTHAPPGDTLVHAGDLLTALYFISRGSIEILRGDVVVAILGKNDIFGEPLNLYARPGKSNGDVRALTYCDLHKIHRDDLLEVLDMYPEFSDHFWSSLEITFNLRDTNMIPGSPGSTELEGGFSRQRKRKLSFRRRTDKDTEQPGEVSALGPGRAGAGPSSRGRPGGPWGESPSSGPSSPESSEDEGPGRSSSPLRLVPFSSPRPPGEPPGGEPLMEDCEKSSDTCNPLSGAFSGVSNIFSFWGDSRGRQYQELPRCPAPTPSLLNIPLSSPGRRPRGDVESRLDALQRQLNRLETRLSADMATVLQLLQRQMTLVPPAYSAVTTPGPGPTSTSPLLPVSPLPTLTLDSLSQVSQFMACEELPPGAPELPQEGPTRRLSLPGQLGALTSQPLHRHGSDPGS

COc1cc(C(F)(F)F)ccc1-c1ncnc2cc(S(=O)(=O)Nc3nccs3)ccc12
bioavailability [1]: 100% | half-life [2]: 1.9 h | IC50 [3]: 7300 nM | Tmax [4]: 2.3 h | IC50 [5]: 160 nM | Cp(f) [6]: 0.11 µM | IC50 [7]: 180 nM | Activity [8]: Dose-dependent effect | CL free [9]: 17 mL/min/kg | IC50 [10]: 21000 nM | concentration at 0.5 h [11]: 3.1 µM | Cmax [12]: 3.4 µM | concentration at 0.5 h [13]: 22 µM | CL free [14]: 567 mL/min/kg | IC50 [15]: 9 nM | IC50 [16]: 7200 nM | IC50 [17]: 3700 nM | IC50 [18]: 140 nM | dose excreted at 24 h [19]: 0.02% | IC50 [20]: 180 nM | Cmax [21]: 8 µM | IC50 [22]: 16000 nM | pKa [23]: 6.5 | half-life [24]: 18 h | IC50 [25]: 160 nM | fraction unbound at 0.75 h, 5 µM [26]: 0.016 | clearance [27]: 0.217 mL/min/kg | fraction unbound at 5 µM [28]: 0.014 | IC50 [29]: 2100 nM | IC50 [30]: > 30000 nM | Ki [31]: > 30000 nM | Cp(f) [32]: 0.76 µM

From ChEMBL document CHEMBL3864175, “Sulfonamides as Selective NaV1.7 Inhibitors: Optimizing Potency and Pharmacokinetics to Enable in Vivo Target Engagement” (ACS Med Chem Lett, 2016)
